Legend:
[1] = melting temperature; fluorescence melt of hairpins on a sequencing array, two-state fit, raised by 9.35 °C to match UV melts; conditions: sodium 0.088 M
How it was run: (§1)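 Cy3 signals were normalised both to pre-quench Cy3 and to control constructs. They came from library hairpins carrying annealed Cy3 and quencher oligos on a sequenced MiSeq flow cell, imaged in 50 mM Na-HEPES pH 8.0, 25 mM NaCl, in 2.5 °C steps up to 60 °C. Bootstrapped two-state fits gave melting temperature and folding enthalpy, and four replicates were combined by inverse variance. Fitted temperatures were then raised by 9.35 °C to match UV melts.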

[2] = folding enthalpy; higher = less favourable; fluorescence melt of hairpins on a sequencing array, two-state fit; conditions: sodium 0.088 M
How it was run: as §1

Row | Sequence | Tm [1] | folding enthalpy [2]
1 | GGCTTCGAAAGAAACGCC ((((((....)))..))) | 43.8 °C | -26.1 kcal/mol
2 | GGCTTCGAAAGAACGCC ((((((....))).))) | 50.9 °C | -22.7 kcal/mol
3 | GGCTTCGAAAGAAGGCC ((((((....))).))) | 57.9 °C | -26.8 kcal/mol
4 | GGCTTCGGAAACAAAGCC (((((.(....).))))) | 44.2 °C | -28.3 kcal/mol
5 | GGCTTCGGAAACGAGGCC (((.(((....))).))) | 58.8 °C | -46.7 kcal/mol
6 | GGCTTGGGAAACCGAGTC (.((.((....)).)).) | 41.5 °C | -27.4 kcal/mol
7 | GGCTTGGGAAACTAGGCC (((.(.(....).).))) | 39.4 °C | -28.4 kcal/mol
8 | GGCTTTACGAAAGTAGCC (((..(((....)))))) | 45.5 °C | -27.7 kcal/mol
9 | GGCTTTGCGAAAGCAGCC (((..(((....)))))) | 52.1 °C | -17.2 kcal/mol
10 | GGCTTTGGAAACAAAGCC (((((((....))))))) | 68.3 °C | -34.1 kcal/mol
11 | GGCTTTGGAAACAGAGCC ((((.((....)).)))) | 50.6 °C | -35.3 kcal/mol
12 | GGGAAAGGAAACTTTCTC (.(((((....))))).) | 38.4 °C | -20.4 kcal/mol
13 | GGGAAAGGAAACTTTTCC ((.((((....)))).)) | 40.6 °C | -27 kcal/mol
14 | GGGAACGAAAGTTCCCCC ((((((....)))..))) | 68.4 °C | -9.06 kcal/mol
15 | GGGAACGAAAGTTGACCC ((((((....)))..))) | 37.8 °C | -20.9 kcal/mol
16 | GGGAACGAAAGTTGCCC ((((((....))).))) | 53 °C | -28.6 kcal/mol
17 | GGGAACGAAAGTTGGCCC ((((((....)))..))) | 32 °C | -14.7 kcal/mol
18 | GGGAACGAAAGTTGTCCC ((((((....)))..))) | 36.4 °C | -18.1 kcal/mol
19 | GGGAACGAAAGTTTACCC ((((((....)))..))) | 34.1 °C | -21.1 kcal/mol
20 | GGGAACGGAAACGTTCTC (.(((((....))))).) | 52.9 °C | -18.2 kcal/mol
21 | GGGAAGACGAAAGTCCCC (((..(((....)))))) | 45.3 °C | -19.1 kcal/mol
22 | GGGAAGCGAAAGCTACCC (((.(((....))).))) | 59.3 °C | -30.7 kcal/mol
23 | GGGAAGCGAAAGCTCCC (((.(((....)))))) | 59.7 °C | -38.7 kcal/mol

Row | Sequence | Tm [1] | folding enthalpy [2]
24 | GGGAAGGAAACTTCCC ((((((....)))))) | 58.1 °C | -31.8 kcal/mol
25 | GGGAATGGAAACATTCTC (.(((((....))))).) | 44.9 °C | -24.2 kcal/mol
26 | GGGAATGGAAACGTTTCC ((.((.(....).)).)) | 34.3 °C | -15.3 kcal/mol
27 | GGGACAACGAAAGTTCCC (((..(((....)))))) | 39.4 °C | -22.4 kcal/mol
28 | GGGACACGAAAGTGCCC (((.(((....)))))) | 60.9 °C | -24.1 kcal/mol
29 | GGGACAGAAATGTCCC ((((((....)))))) | 64.1 °C | -29.3 kcal/mol
30 | GGGACCGAAAGGTATCCC ((((((....)))..))) | 47.7 °C | -18.1 kcal/mol
31 | GGGACCGAAAGGTGCCC ((((((....))).))) | 61 °C | -17.7 kcal/mol
32 | GGGACCGAAAGGTGGCCC ((((((....)))..))) | 45.5 °C | -19 kcal/mol
33 | GGGACCGAAAGGTTCCC ((((((....))).))) | 60.4 °C | -26.7 kcal/mol
34 | GGGACGCCGAAAGGCCCC (((..(((....)))))) | 45.4 °C | -13.7 kcal/mol
35 | GGGACGGGAAACCGTCTC (.(((((....))))).) | 56.5 °C | -20.2 kcal/mol
36 | GGGACTCCGAAAGGACCC (((..(((....)))))) | 41.5 °C | -16 kcal/mol
37 | GGGACTGAAAAGTCCC ((((((....)))))) | 68.3 °C | -33.7 kcal/mol
38 | GGGACTGGAAACAGTCCC (((((((....))))))) | 69 °C | -37.8 kcal/mol
39 | GGGACTGGAAACGGTCCC (((((.(....).))))) | 57.6 °C | -44.6 kcal/mol
40 | GGGACTGGAAACGGTCTC (.(((.(....).))).) | 37.4 °C | -23.1 kcal/mol
41 | GGGAGACGAAAGTCCCCC (((.(((....))).))) | 58.8 °C | -28.8 kcal/mol
42 | GGGAGAGGAAACTCTTCC ((.((((....)))).)) | 45.5 °C | -30.7 kcal/mol
43 | GGGAGCACGAAAGTGCCC (((..(((....)))))) | 59.1 °C | -10.6 kcal/mol
44 | GGGAGCGAAAGCTAGCCC ((((((....)))..))) | 42.7 °C | -14.2 kcal/mol
45 | GGGAGCGAAAGCTCGCCC ((((((....)))..))) | 52.7 °C | -11.6 kcal/mol
46 | GGGAGCGAAAGCTGTCCC ((((((....)))..))) | 45.6 °C | -17.2 kcal/mol

Row | Sequence | Tm [1] | folding enthalpy [2]
47 | GGGAGCGAAAGCTTGCCC ((((((....)))..))) | 39.4 °C | -12.2 kcal/mol
48 | GGGAGGAAACTCCC (((((....))))) | 56 °C | -33.5 kcal/mol
49 | GGGAGGCCGAAAGGCCCC (((..(((....)))))) | 56.6 °C | -9.7 kcal/mol
50 | GGGAGTACGAAAGTACCC (((..(((....)))))) | 51.3 °C | -13.1 kcal/mol
51 | GGGAGTCGAAAGACCCCC (((.(((....))).))) | 59.3 °C | -37.3 kcal/mol
52 | GGGAGTGGAAACGCTCCC (((((.(....).))))) | 58 °C | -38.9 kcal/mol
53 | GGGAGTGGAAACGTTCCC ((((..(....)..)))) | 36.2 °C | -16.5 kcal/mol
54 | GGGAGTTCGAAAGAACCC (((..(((....)))))) | 47.9 °C | -18.2 kcal/mol
55 | GGGATACGAAAGTACCC (((.(((....)))))) | 51.2 °C | -27.4 kcal/mol
56 | GGGATAGGAAACTATCCC (((((((....))))))) | 59.2 °C | -42.8 kcal/mol
57 | GGGATAGGAAACTGTCCC ((((.((....)).)))) | 49.4 °C | -35.9 kcal/mol
58 | GGGATCACGAAAGTGCCC (((..(((....)))))) | 39.3 °C | -15.3 kcal/mol
59 | GGGATCGAAAGATAACCC ((((((....)))..))) | 34.9 °C | -19.4 kcal/mol
60 | GGGATCGAAAGATCACCC ((((((....)))..))) | 51.1 °C | -13.4 kcal/mol
61 | GGGATCGAAAGATGCCC ((((((....))).))) | 50.3 °C | -46.8 kcal/mol
62 | GGGATCGAAAGATGGCCC ((((((....)))..))) | 33.5 °C | -13.8 kcal/mol
63 | GGGATCGCGAAAGCGCCC (((..(((....)))))) | 40.6 °C | -13.8 kcal/mol
64 | GGGATCGGAAACGGTCCC ((((.((....)).)))) | 57.8 °C | -47.5 kcal/mol
65 | GGGATGGCGAAAGCCCCC (((..(((....)))))) | 47.3 °C | -15.7 kcal/mol
66 | GGGATGGGAAACCATCTC (.(((((....))))).) | 49.9 °C | -24.5 kcal/mol
67 | GGGATGGGAAACCGTCCC ((((.((....)).)))) | 56.5 °C | -50.5 kcal/mol
68 | GGGATTCCGAAAGGACCC (((..(((....)))))) | 40.3 °C | -16 kcal/mol

From the array DNA melting data of Ke et al. (doi:10.1101/2024.01.08.574731)
